Results published in publication PMC6210075 (ACS Omega, 2018).
Values belong to the compound of their own block, whether it stands above or below them.

Columns and labels:
human FAAH [1] = target: T1, human FAAH (Homo sapiens, UniProt O00519); experiment: FAAH fluorescent inhibition assay; type: biochemical; conditions: for decrease in activity/potency toward FAAH: compared to PF-750
T1 sequence (O00519 1-579): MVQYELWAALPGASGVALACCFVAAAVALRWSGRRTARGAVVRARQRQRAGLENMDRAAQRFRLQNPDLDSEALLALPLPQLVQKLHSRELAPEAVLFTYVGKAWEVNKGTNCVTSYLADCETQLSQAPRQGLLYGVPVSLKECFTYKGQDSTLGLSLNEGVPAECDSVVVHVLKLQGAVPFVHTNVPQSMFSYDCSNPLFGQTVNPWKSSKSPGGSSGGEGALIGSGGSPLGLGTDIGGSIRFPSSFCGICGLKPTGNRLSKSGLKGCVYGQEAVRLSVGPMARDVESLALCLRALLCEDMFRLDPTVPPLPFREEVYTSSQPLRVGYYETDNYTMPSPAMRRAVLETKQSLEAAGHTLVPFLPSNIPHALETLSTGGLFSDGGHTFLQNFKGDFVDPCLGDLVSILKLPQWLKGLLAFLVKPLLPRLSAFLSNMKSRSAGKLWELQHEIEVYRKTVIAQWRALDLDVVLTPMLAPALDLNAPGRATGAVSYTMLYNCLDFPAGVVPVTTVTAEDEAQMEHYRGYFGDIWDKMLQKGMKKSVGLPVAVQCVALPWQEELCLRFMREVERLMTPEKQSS

human sEH [2] = target: T2, human sEH (Homo sapiens, UniProt P34913); experiment: sEH fluorescent inhibition assay; type: biochemical; conditions: compared to PF-750
T2 sequence (P34913 1-555): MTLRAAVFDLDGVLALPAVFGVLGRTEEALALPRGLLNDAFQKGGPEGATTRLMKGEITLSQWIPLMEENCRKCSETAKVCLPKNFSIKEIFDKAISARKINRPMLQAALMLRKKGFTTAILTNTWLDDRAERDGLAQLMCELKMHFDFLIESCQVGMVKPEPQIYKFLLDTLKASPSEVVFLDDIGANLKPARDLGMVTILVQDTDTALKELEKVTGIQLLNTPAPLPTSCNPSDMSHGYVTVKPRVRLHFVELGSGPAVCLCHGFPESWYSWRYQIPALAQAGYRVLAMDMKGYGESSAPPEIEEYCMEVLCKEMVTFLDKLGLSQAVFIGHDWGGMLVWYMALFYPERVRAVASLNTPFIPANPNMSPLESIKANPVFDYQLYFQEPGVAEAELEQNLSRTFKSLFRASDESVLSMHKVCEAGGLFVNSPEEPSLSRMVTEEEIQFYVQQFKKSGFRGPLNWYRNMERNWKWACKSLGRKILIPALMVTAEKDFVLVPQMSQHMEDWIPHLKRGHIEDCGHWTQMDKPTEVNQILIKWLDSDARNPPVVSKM

serine hydrolases [3] = experiment: Activity-based protein profiling; type: biochemical, mouse; conditions: mouse liver tissue homogenate, inhibitor 20 µM
serine hydrolases [4] = target: T3, serine hydrolases (Mus musculus, UniProt O08914); experiment: Activity-based protein profiling; type: biochemical; conditions: mouse brain tissue homogenate, inhibitor 20 µM
T3 sequence (O08914 1-579): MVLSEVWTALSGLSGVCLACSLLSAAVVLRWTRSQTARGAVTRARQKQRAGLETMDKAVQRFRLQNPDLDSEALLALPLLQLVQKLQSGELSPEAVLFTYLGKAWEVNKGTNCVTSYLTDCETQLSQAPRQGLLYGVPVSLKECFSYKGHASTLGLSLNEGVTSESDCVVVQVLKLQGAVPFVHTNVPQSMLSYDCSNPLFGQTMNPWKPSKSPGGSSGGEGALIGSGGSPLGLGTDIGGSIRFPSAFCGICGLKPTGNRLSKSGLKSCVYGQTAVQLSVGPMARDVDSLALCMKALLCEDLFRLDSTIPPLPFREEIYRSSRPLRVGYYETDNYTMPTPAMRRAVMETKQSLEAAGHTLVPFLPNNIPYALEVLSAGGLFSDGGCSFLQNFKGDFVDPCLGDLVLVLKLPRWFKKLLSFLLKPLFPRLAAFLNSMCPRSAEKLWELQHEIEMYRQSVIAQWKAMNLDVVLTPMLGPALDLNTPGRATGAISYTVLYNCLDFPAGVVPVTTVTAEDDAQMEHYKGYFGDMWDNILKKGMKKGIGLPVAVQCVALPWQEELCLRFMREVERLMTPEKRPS

human FAAH [5] = target: T1, human FAAH; experiment: Ki and kinact determination on FAAH; type: biochemical
Summary of the method: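 Crude baculovirus-expressed recombinant FAAH (High Five cell S9 fraction in 50 mM Tris/HCl pH 8.0, 1 mM CHAPS, 10% glycerol). OMP (100 μM final) was mixed with a range of test compound concentrations and held 5 min at 37 °C.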

rat FAAH = target: T4, rat FAAH (Rattus norvegicus, UniProt P97612); experiment: FAAH fluorescent inhibition assay, rat brain microsomes; type: biochemical; conditions: FAAH IC50 (5 min pre-incubation), 5 min pre-incubation
T4 sequence (P97612 1-579): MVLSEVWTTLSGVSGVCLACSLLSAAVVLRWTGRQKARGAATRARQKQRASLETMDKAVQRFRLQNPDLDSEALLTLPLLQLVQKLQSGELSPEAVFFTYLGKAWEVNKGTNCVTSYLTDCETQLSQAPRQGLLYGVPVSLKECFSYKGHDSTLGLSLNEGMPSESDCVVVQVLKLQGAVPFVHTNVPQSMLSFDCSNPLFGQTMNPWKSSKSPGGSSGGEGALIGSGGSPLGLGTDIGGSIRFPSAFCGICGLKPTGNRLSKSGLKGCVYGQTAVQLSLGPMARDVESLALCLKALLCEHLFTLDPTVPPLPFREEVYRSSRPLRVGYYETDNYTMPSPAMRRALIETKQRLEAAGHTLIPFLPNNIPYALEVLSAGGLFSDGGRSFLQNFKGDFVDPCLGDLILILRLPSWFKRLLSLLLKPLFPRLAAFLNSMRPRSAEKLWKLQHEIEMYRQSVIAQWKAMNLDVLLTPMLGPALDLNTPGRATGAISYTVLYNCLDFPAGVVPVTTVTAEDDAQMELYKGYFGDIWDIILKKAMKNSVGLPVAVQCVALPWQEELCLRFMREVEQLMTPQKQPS
Summary of the method: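 Rat brain microsomes: tissue homogenized in 20 mM phosphate (pH 7.4, 5 mM EDTA), spun at 9000g for 20 min, then 100 000g for 1 h, and stored at −80 °C. OMP (100 μM final) in 0.1 M sodium phosphate pH 8, 0.1 mg/mL BSA, 2% DMSO, 37 °C. Fluorescence (ex 303/em 394 nm) read every 30 s for 10 min. No-enzyme background subtracted. IC50 from linear regression of log[I] vs % remaining activity; triplicates.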

[6] = Cassette dosing pharmacokinetics in rats; type: in vivo; conditions: male, Sprague-Dawley, rat, whole blood, po, 1 mg/kg
Summary of the method: (§1)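 Test compounds were given as a cassette cocktail at 1 mg/kg each, p.o. in PEG300, to groups of 4 rats or 4 mice. Blood was taken by tail vein at set intervals and group averages were used.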

mouse FAAH = target: T5, mouse FAAH (Mus musculus, UniProt O08914); experiment: FAAH fluorescent inhibition assay, mouse crude tissue homogenate; type: biochemical; conditions: FAAH IC50 (5 min pre-incubation)
T5 sequence (O08914 1-579): T3 sequence (O08914 1-579)

[7] = Cassette dosing pharmacokinetics in mice; type: in vivo; conditions: male, Swiss Webster, mouse, whole blood, po, 1 mg/kg
Summary of the method: as §1

human sEH [8] = target: T2, human sEH; experiment: FRET-based displacement assay for inhibitor dissociation from sEH; type: binding

Compound: O=C(Nc1ccc(F)cc1)N1CCC(Cc2cnc3ccccc3c2)CC1 [compound 1]
increase in activity/potency toward sEH (human sEH [2]): 7 fold | decrease in activity/potency toward FAAH (human FAAH [1]): 5 fold

Compound: O=C(Nc1ccc(Cl)cc1)N1CCC(Cc2cnc3ccccc3c2)CC1 [compound 2]
decrease in activity/potency toward FAAH (human FAAH [1]): 3 fold

Compound: NC(=O)c1cccc(-c2cccc(OC(=O)NC3CCCCC3)c2)c1 [URB597, cyclohexyl carbamic acid 3′-carbamoyl-biphenyl-3-yl ester, reference compound]
other serine hydrolase bands (ABPP) (serine hydrolases [3]): reduced the intensity of a band around 62.5 kDa | intensity of the FAAH band (ABPP) (serine hydrolases [4]): reduced

Further lines, with some results ahead:

decrease in activity/potency toward FAAH (human FAAH [1]): 3 fold
Compound: O=C(Nc1ccccc1F)N1CCC(Cc2cnc3ccccc3c2)CC1 [compound 3]

increase in activity toward FAAH (human FAAH [1]; compared to 5 (3-quinoline)): 4 fold
Compound: COc1ccc(NC(=O)N2CCC(Cc3ccc4ccccc4c3)CC2)cc1 [compound 8]

increase in activity/potency toward sEH (human sEH [2]): 5 fold
Compound: COc1ccc(NC(=O)N2CCC(Cc3cnc4ccccc4c3)CC2)cc1 [compound 5]

Ki (human FAAH [5]): 0.037 µM | kinact (human FAAH [5]): 0.000317 s⁻¹ | kinact/KI (human FAAH [5]): 500000 M⁻¹ s⁻¹ | IC50 (rat FAAH): > 10 µM | AUC [6]: 0.74 µM·h | Cmax [6]: 66 nM | IC50 (mouse FAAH): > 10 µM | AUC [7]: 0.75 µM·h | Cmax [7]: 65 nM | t1/2 (half-life on the enzyme) (human sEH [8]; human sEH): 9.9 min | koff (human sEH [8]; read-out: koff × 10^–3): 1.2 s⁻¹
Compound: O=C(Nc1ccc(C(F)(F)F)cc1)N1CCC(Cc2cccc(Oc3ccc(C(F)(F)F)cn3)c2)CC1 [compound 13]
other serine hydrolase bands (ABPP) (serine hydrolases [3]): neither 11, 13, 14, 18, nor PF-3845 had any effect on the intensity of other bands | intensity of the FAAH band (ABPP) (serine hydrolases [4]): does not appear to fully inhibit the band corresponding to FAAH
